1 compound from ChEMBL document CHEMBL4342410, “Design and Discovery of N-(3-(2-(2-Hydroxyethoxy)-6-morpholinopyridin-4-yl)-4-methylphenyl)-2-(trifluoromethyl)isonicotinamide, a Selective, Efficacious, and Well-Tolerated RAF Inhibitor Targeting RAS Mutant Cancers: The Path to the Clinic” (J Med Chem, 2020) can be followed below.

Structures are written as SMILES. Converted amounts (≈) assume the structure as drawn. Bounds are passed on as bounds.

The nature of data set [1]: Volume of distribution at steady state in rat at 2 mg/kg, iv or 4 mg/kg, po. The class given is ADME, organism-based. Particulars: in vivo, read-out: Vdss.
In another data set the test system is Rattus norvegicus. Description: In vivo inhibition of CRAF in po dosed nude rat xenografted with human Calu6 cells harboring KRAS Q61K mutant assessed as reduction in tumor MEK phosphorylation administered as single dose measured after 1 to 48 hrs by sandwich ELISA. Format: functional, organism-based. The essentials:
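Calu-6 (KRAS Q61K) xenograft-bearing nude rats were given a single oral dose of 15, 35, 75 or 150 mg/kg. Tumor and blood were sampled at 1, 4, 7, 24 and 48 h post-dose. Tumor pMEK was quantified by MSD immunoassay and expressed as percent pMEK. Free plasma exposure was determined in parallel.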

A short description of data set [2]: Solubility of compound in pH 6.8 Cl-free PBS buffer by shake-flask assay. The class given is physicochemical. The essentials:
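Shake-flask solubility measured in chloride-free PBS at pH 6.8.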

Data set [3] can be described thus: Time of last measurable concentration in nude rat xenografted with human Calu6 cells harboring KRAS Q61K mutant at 75 mg/kg, po administered daily for 18 days starting from day 13 post tumor implantation and measured on day 31. The conditions noted are these: in vivo, 432 h. Format: ADME, organism-based. The essentials: (§1)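 Calu-6 xenograft nude rats were dosed orally once daily at 15, 35, 75 or 150 mg/kg from day 13 after implantation to day 31. Plasma was collected after the last dose on day 31, drug concentrations were measured, and PK parameters including AUC were calculated for each dose.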

The nature of data set [4]: Oral bioavailability in dog at 0.4 mg/kg. The conditions noted are these: in vivo. The class given is ADME, organism-based, Canis lupus familiaris.
Data set [5] is described as follows: Tmax in nude rat xenografted with human Calu6 cells harboring KRAS Q61K mutant at 150 mg/kg, po administered daily for 18 days starting from day 13 post tumor implantation and measured on day 31. The conditions noted are these: in vivo. The class given is ADME, organism-based. The essentials:
as §1

Data set [6] can be described thus: Cmax in mouse at 4 mg/kg, po. Further details: dose 4 mg/kg, route oral. Format: ADME, organism-based. The conditions noted are these: in vivo.
A short description of data set [7]: AUC (infinity) in rat at 4 mg/kg, po. The class given is ADME, organism-based. Further details: dose 4 mg/kg, route oral, time infinity. The conditions noted are these: in vivo.
Data set [8] is described as follows: Apparent permeability across apical to basolateral side in human Caco2 cells at pH 7.4 by LC/MS/MS analysis. The class given is ADME, cell-based. The conditions noted are these: Caco-2, pH 7.4.
A further data set has as its system Calu-6. Put plainly: Antitumor activity against human Calu6 cells harboring KRAS Q61K mutant xenografted in nude rat assessed as tumor regression at 75 mg/kg, po administered daily for 18 days starting from day 13 post tumor implantation and measured on day 31 relative to control. Format: functional. The essentials:
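Nude rats bearing Calu-6 (KRAS Q61K) human NSCLC xenografts received vehicle or drug p.o. daily at 15, 35, 75 or 150 mg/kg. Dosing began 13 days after tumor implantation and ran to day 31, i.e. 18 days of treatment. Tumor volumes were read out as %T/C or % regression versus vehicle on day 31. Body weight was also tracked.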
(Xenograft models place foreign cells or tissue in a host animal.)

The target of data set [9] is T1, Discoidin domain-containing receptor 2 (Homo sapiens, UniProt Q16832).
T1 sequence (Q16832 whole entry): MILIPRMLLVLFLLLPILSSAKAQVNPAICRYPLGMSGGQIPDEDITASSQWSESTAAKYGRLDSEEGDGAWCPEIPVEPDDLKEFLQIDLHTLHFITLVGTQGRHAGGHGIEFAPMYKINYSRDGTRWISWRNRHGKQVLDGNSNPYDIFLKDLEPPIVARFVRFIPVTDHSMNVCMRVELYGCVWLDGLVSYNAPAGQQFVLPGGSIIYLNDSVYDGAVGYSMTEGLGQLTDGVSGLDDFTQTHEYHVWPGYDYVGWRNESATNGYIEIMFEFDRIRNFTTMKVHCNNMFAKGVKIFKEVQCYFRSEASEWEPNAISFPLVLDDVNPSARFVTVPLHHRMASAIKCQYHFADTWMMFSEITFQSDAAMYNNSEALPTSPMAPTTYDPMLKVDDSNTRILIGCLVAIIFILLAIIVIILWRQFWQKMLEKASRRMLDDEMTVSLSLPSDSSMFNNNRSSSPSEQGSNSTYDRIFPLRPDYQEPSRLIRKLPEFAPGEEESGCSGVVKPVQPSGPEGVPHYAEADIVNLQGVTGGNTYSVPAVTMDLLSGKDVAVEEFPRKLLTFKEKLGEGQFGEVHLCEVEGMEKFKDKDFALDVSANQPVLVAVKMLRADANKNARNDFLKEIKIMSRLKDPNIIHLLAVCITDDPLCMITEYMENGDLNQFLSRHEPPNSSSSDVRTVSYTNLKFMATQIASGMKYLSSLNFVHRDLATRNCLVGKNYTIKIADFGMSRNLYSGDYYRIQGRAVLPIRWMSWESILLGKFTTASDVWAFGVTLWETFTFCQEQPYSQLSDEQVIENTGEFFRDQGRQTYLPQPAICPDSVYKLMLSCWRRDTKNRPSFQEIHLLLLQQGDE
Put plainly: Binding affinity to wild-type human partial length DDR2 (V555 to E855 residues) expressed in mammalian expression system by Kinomescan method.

A short description of data set [10]: Volume of distribution at steady state in mouse at 2 mg/kg, iv or 4 mg/kg, po. Format: ADME, organism-based. The conditions noted are these: in vivo, read-out: Vdss.
A short description of data set [11]: Time of last measurable concentration in nude rat xenografted with human Calu6 cells harboring KRAS Q61K mutant at 15 mg/kg, po administered daily for 18 days starting from day 13 post tumor implantation and measured on day 31. The class given is ADME, organism-based. The conditions noted are these: in vivo, 432 h. The essentials:
as §1

Data set [12] addresses Platelet-derived growth factor receptor beta (Homo sapiens, UniProt P09619). Description: Binding affinity to wild-type human partial length PDGFRB (V582 to Y1009 residues) expressed in bacterial expression system at 1 uM by Kinomescan method relative to control. The essentials: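 KINOMEscan competition binding panel of about 456 kinases, compound tested at 1 μM. Activity is given as % of control = [(test signal − positive control signal)/(negative control signal − positive control signal)] × 100.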

Data set [13] has as its target RAF proto-oncogene serine/threonine-protein kinase (Homo sapiens, UniProt P04049). Description: Inhibition of CRAF in human Calu6 cells assessed as reduction MEK phosphorylation measured after 1 hr by sandwich ELISA. The class given is cell-based. In general terms: An ELISA detects its analyte on a solid surface through an enzyme-linked reagent.
For data set [14], the target named is Serine/threonine-protein kinase B-raf (Homo sapiens, UniProt P15056). Put plainly: Binding affinity to wild-type human partial length BRAF (S429 to E741 residues) expressed in mammalian expression system at 1 uM by Kinomescan method relative to control.
Data set [15] is described as follows: AUC (0 to 24 hrs) in nude rat xenografted with human Calu6 cells harboring KRAS Q61K mutant at 150 mg/kg, po administered daily for 18 days starting from day 13 post tumor implantation and measured on day 31. Particulars: in vivo. The class given is ADME, organism-based. Further details: dose 150 mg/kg, time < 24 hr, route oral. The essentials: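 Nude rats carrying Calu-6 (KRAS Q61K) NSCLC xenografts were dosed p.o. once daily at 15, 35, 75 or 150 mg/kg from day 13 to day 31 after implant. Plasma was collected after the last dose and drug concentration was measured. AUC and Cmax were calculated per dose on day 31.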

The target in the next data set is Cytochrome P450 3A4 (Homo sapiens, UniProt P08684). Put plainly: Time dependent inhibition of CYP3A4 in human liver microsomes assessed as inactivation rate constant at 10 uM using midazolam as substrate incubated prior to substrate addition and measured after 6 mins in presence of NADPH. Particulars: 0.1 h. Format: ADME. The essentials: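 Human liver microsomes (0.5 mg/mL) preincubated with test compound at 10 µM and 1 mM NADPH in phosphate buffer at 37 °C for 0, 5, 15 and 30 min. Mixture then diluted 20-fold and incubated with midazolam (20 µM) at 37 °C for 6 min to measure residual CYP3A4 activity. kobs taken as the initial rate of decline of activity versus preincubation time.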
A general note: Liver microsomes are a subcellular fraction often used to study metabolism.

Chain of RAF proto-oncogene serine/threonine-protein kinase (P04049 whole entry, the tested form may be a part): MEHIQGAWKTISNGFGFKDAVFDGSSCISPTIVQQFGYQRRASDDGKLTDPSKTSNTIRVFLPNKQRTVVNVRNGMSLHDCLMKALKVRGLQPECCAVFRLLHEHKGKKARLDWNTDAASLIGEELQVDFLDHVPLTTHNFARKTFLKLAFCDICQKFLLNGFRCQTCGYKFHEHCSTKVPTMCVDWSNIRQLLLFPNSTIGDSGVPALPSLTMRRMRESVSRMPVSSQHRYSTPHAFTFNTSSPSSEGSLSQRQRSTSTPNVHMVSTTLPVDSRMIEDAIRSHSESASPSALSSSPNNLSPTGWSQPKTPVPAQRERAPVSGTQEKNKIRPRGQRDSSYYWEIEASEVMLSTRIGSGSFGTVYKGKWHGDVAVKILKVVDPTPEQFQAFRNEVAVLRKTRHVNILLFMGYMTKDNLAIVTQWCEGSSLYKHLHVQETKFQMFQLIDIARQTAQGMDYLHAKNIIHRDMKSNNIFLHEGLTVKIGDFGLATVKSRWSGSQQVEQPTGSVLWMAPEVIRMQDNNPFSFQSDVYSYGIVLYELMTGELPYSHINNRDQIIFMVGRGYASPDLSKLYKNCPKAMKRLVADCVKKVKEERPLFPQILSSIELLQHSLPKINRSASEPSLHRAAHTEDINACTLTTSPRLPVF
Chain of Cytochrome P450 3A4 (P08684 whole entry): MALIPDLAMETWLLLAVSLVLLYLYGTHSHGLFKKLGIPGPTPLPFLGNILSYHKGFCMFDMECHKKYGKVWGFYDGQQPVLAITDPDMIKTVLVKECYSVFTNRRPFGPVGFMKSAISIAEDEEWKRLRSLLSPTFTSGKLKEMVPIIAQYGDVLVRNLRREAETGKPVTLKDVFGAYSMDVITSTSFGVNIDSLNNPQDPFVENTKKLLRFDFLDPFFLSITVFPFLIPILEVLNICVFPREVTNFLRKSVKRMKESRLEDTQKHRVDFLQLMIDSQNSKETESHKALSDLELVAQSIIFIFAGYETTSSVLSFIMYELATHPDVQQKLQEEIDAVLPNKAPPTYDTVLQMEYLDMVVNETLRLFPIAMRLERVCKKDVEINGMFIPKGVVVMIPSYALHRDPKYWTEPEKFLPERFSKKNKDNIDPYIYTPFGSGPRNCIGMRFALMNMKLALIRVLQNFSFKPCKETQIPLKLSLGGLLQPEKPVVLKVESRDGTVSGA
Chain of Serine/threonine-protein kinase B-raf (P15056 whole entry, the tested form may be a part): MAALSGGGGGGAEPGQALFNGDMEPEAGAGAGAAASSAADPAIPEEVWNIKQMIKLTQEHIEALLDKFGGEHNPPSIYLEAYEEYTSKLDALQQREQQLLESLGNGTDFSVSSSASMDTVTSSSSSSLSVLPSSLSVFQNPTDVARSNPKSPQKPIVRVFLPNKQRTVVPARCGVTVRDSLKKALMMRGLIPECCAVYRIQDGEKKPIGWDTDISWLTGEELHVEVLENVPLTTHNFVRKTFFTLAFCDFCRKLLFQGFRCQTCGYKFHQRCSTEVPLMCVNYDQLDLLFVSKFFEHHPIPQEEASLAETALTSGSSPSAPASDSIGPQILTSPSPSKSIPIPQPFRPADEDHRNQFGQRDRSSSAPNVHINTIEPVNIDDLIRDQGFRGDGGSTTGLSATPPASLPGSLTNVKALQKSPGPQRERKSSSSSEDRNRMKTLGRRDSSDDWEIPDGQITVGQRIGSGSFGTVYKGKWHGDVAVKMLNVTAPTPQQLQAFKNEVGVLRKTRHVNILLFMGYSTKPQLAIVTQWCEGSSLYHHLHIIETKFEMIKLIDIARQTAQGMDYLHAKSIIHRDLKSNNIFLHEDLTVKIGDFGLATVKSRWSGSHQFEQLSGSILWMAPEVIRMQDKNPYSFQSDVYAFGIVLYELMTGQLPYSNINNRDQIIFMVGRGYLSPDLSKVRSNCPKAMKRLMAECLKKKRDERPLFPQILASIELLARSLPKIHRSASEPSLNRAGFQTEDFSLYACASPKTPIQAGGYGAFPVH
Chain of Platelet-derived growth factor receptor beta (P09619 whole entry, the tested form may be a part): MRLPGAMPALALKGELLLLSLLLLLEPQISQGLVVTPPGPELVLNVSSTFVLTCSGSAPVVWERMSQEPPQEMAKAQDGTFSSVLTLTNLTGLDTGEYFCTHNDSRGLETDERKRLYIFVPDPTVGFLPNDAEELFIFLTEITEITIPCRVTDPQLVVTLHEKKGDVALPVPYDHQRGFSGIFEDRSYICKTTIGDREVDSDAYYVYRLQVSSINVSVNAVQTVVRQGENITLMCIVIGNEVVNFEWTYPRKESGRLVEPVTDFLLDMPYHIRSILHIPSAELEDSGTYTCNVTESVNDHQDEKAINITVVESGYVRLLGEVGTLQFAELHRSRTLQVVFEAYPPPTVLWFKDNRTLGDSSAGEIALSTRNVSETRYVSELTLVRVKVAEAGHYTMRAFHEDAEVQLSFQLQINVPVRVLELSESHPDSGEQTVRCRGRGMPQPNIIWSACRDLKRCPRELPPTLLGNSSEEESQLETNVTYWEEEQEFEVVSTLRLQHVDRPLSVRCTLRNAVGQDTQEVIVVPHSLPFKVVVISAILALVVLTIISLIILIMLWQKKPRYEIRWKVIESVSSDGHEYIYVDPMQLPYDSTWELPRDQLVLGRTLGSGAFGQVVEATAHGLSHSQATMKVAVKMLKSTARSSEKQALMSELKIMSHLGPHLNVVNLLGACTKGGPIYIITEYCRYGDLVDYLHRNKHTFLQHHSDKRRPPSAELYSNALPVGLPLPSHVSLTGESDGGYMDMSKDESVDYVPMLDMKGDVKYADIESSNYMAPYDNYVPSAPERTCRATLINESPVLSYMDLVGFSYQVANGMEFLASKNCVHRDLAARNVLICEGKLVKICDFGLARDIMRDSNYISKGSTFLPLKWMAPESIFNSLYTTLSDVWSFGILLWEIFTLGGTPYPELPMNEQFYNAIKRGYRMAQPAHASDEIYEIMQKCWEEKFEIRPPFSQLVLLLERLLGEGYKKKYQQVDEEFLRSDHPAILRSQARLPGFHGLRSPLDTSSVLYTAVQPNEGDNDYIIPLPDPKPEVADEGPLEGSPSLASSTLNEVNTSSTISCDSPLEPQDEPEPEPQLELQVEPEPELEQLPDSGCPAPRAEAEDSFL

With `Cc1ccc(NC(=O)c2ccnc(C(F)(F)F)c2)cc1-c1cc(OCCO)nc(N2CCOCC2)c1` [NAPORAFENIB], the Vd in [1] was 5.4 L/kg; in [10], 2.1 L/kg. Also, the inhibition entry in the data set with Rattus norvegicus was “Dose-dependent effect”. The compound also displayed a thermodynamic solubility in data set [2] of 20 µM (≈ 10 µg/mL). Besides, the Tlast in [3] and in [11] was 24 h throughout. For the same compound, in data set [4], the bioavailability was 79%. Besides, in data set [5], the Tmax is 5.5 h. The same compound gave a peak concentration (Cmax) in data set [6] of 1600 nM. In data set [7], the total exposure AUC(0-inf) came out at 1.8 µM·h. Besides, in [8], the Papp A→B is 9 ×10⁻⁶ cm/s. Further, the Activity in the data set with Calu-6 was 21%; in data set [12], more than 99%; in [14], more than 98%. Binding in [9] was put at a Kd of 10 nM. Further, the EC50 in data set [13] was in the range of 14 to 50 nM. Moreover, the area under the curve (AUC) at 24 h in data set [15] was 217 µM·h. The K at Cytochrome P450 3A4 amounted to 0.01 min⁻¹.

In general, thermodynamic solubility refers to solubility found after equilibrating the solid with the medium. As a reminder, the bioavailability is dose-corrected exposure relative to a reference, in per cent. Broadly, the Tmax is the time at which the peak concentration occurs. Broadly, the Cmax is the highest concentration seen after dosing. Broadly, the AUC(0-inf) is the area under the concentration-time curve extrapolated to infinity. The term Papp A→B denotes the apparent permeability from the apical to the basolateral side of a cell layer. For orientation: Kd means the concentration at which binding is half-saturated. The term EC50 denotes the concentration giving half of the maximal effect. As usually defined, the AUC is concentration integrated over time.
